# aSyn 5UTR inh – MLPCN primary screen, SNCA 5' untranslated region; alpha-synuclein 5'UTR reporter, inhibitor activity; inhibition, % (tested at 7.5 µM); 300,000 tested, 0.82% active; in the data active = inhibition above about 60%;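 also: H4 neuroglioblastoma cells stably carrying SNCA 5'UTR luciferase fusion; 0% = DMSO wells and 100% = positive control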
# VIM-2 inh – VIM-2 metallo-beta-lactamase inhibitors, primary screen, biochemical, epi-absorbance readout, Pseudomonas aeruginosa enzyme | 290,000 tested, 0.89% active | purified VIM-2, nitrocefin hydrolysis, epi-absorbance fluorescence | inhibition, % at 5.6 µM;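 active = inhibition above the mean of all tested compounds plus 3 SD, cutoff set per screening run, cut at about 7.5% in these data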;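 also: red hydrolysis product quenches plate fluorescence so inhibitors raise well fluorescence; 0% = enzyme with DMSO and 100% = DMSO without enzyme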
# Mdm2 MdmX PPI – inhibitors of human Mdm2-MdmX association, primary screen, cell-based, luminescence, split luciferase, SaOS-2, uHTS; AID 485346, 2010; 330,000 tested, 3% active; inhibition, % at 8 µM; Protein Mdm4 (Homo sapiens) + E3 ubiquitin-protein ligase Mdm2 (Homo sapiens), …; SaOS-2 split-luciferase Mdm2/MdmX complementation;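 active = inhibition of at least 50% at 8 µM in the primary screen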
# Target sequence (O15151 whole entry, looked up): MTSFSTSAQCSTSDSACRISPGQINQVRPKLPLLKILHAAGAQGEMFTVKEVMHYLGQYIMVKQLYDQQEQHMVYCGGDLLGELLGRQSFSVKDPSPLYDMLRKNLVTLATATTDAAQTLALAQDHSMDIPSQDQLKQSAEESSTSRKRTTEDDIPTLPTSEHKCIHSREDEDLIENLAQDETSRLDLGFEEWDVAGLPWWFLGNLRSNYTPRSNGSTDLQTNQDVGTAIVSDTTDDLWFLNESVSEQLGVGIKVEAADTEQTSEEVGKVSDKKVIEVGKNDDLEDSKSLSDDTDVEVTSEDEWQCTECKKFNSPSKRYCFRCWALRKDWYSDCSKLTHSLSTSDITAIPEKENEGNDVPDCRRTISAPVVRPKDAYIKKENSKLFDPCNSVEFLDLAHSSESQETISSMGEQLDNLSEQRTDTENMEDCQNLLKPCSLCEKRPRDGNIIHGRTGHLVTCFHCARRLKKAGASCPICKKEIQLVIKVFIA
# Target sequence (Q00987 whole entry, looked up): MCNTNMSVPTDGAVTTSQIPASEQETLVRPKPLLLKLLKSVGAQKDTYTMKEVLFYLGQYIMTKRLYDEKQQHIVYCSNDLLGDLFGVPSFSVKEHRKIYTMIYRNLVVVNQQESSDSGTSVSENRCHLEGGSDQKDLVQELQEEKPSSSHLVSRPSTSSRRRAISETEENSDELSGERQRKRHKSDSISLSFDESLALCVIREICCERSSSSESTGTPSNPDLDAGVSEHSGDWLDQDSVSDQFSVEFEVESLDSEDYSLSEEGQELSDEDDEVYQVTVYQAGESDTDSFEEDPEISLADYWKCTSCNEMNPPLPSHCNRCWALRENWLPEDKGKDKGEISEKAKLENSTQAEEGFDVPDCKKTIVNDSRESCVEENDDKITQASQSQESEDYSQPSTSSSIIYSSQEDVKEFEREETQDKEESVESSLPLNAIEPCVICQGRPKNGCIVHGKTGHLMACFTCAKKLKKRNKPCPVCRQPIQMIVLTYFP
# 697 NFkB inh – inhibitors of PMA/ionomycin-induced NF-kB reporter, 697 cells, primary screen, B-cell NF-kB inhibitor project, cell-based, luminescence, uHTS; 697 B-cell NF-kB luciferase reporter, 16 h; inhibition, % at 4 µM; 330,000 tested, 0.33% active; AID 435022, 2010; in the data active = inhibition above about 35%
# Jurkat NFkB inh – inhibitors of induced NF-kB luciferase reporter, primary screen, TCR NF-kB activation inhibitor project, cell-based, luminescence, uHTS | Jurkat, PMA/ionomycin-induced NF-kB luciferase reporter | inhibition, % at 4 µM | 330,000 tested, 0.53% active | AID 435003, 2010; in the data active = inhibition above about 50%
# IMP-1 inh – IMP-1 metallo-beta-lactamase inhibitors, primary screen, biochemical, epi-absorbance readout, Pseudomonas aeruginosa enzyme. purified IMP-1, nitrocefin hydrolysis, epi-absorbance fluorescence. inhibition, % at 5.6 µM. 290,000 tested, 0.45% active;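 active = inhibition above the mean plus 3 SD of all compounds in the same screening run, cut at about 4.5% in these data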;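 also: 0% = IMP-1 with DMSO and 100% = DMSO wells lacking enzyme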
#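 System: purified recombinant IMP-1 beta-lactamase. Medium: Zinc- and detergent-supplemented HEPES buffer, pH 7.1. Compound: one 5.6 µM dose […]. Schedule: 15 min preincubation plus 25 min reaction at 25 °C. Technique: Epi-absorbance fluorescence, 480 nm excitation, 530 nm emission.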
# 697 NFkB conf – PMA/ionomycin-induced NF-kB reporter inhibitors, 697 retest, confirmation, B-cell NF-kB inhibitor project, cell-based, luminescence, single concentration. shares compounds with 697 NFkB inh. 697 B-cell NF-kB luciferase, 16 h. inhibition, % at 4 µM. 2,000 tested, 35% active. AID 449746, 2010; in the data active = inhibition mostly above about 28%, no sharp cut-off; inactive = mostly below about 22%
# * = called active by the depositor; / = no result given. The list is not random: actives were taken first. Their share in the collection is about 4.7%.
SMILES,aSyn 5UTR inh,VIM-2 inh,Mdm2 MdmX PPI,697 NFkB inh,Jurkat NFkB inh,IMP-1 inh,697 NFkB conf
CC1(C)Cc2c(cnn2-c2ccc(F)cc2)C(NC(=O)CN2CCCCC2=O)C1 (configuration not stated),-16.4,-1.2,12.6,18.0,2.1,-2.2,/
CN(CC1CCCO1)S(=O)(=O)c1ccc(C(=O)Nc2nc3cc4c(cc3s2)OCO4)cc1 (configuration not stated),-9.9,-2.2,9.2,62.2*,25.8,-2.3,65.3*
Nc1nc(Nc2ccccc2F)sc1C(=O)c1ccccc1,-187.7,1.5,-84.4,-260.0,-57.7,-1.1,-21.0
O=C(OCC(=O)N1CCN(C(=O)COC(=O)c2ccc(O)cc2O)CC1)c1ccc(O)cc1O,12.3,/,2.1,38.9*,-0.6,/,11.8
Cc1cccc(C)c1Nc1nnc(SCC(=O)NCc2ccco2)s1,8.2,-1.2,-9.4,-11.7,-0.3,-2.3,/
Clc1ccc(-n2ncc3c(NCc4ccccn4)ncnc32)cc1,-123.2,0.6,-55.1,-52.2,-50.3,0.8,/
Cc1cc(C)c(S(=O)(=O)NCc2ccncc2)c(C)c1,18.3,-2.2,15.1,58.0*,45.7,0.3,41.0*
O=C(c1ccccc1)c1ccc(N2CCCC2)cc1,-108.6,-1.1,-66.9,-87.2,-50.7,-2.2,/
CCc1cccc(NC(=O)c2ccc(CNc3c(N4CCCC4)c(=O)c3=O)cc2)c1,14.8,-0.6,11.3,42.0*,20.0,-1.1,33.0*
COc1ccc(S(=O)(=O)N2CCC(C(=O)NCC3CCCCC3)CC2)cc1,2.5,-4.2,11.1,21.1,19.5,-2.8,/
CC1CCC(CN2C(Nc3ccccc3)=NC[C@@H]2Cc2ccccc2)CC1 (some centres not stated),/,/,46.8,-24.7,-2.9,/,/
Cc1cc(C)c2nc(NC(=O)C3CSC4(C)CCC(=O)N34)sc2c1 (configuration not stated),/,/,-3.0,47.5*,-7.5,/,45.5*
Cc1c(C)c2cc(Cl)c(O)c(CN(C)C)c2oc1=O,29.7,-0.9,11.8,-6.8,0.6,0.7,/
CCn1cc(C(=O)O)c(=O)c2cnc(N3CCN(C(=S)NC(=O)c4ccc(Br)cc4)CC3)nc21,9.0,-2.1,13.6,83.6*,9.3,-1.5,26.4*
Cc1ccnc(Sc2ccc([N+](=O)[O-])cn2)n1,-72.3,-1.8,-20.2,-38.7,-31.8,-1.9,/
COc1cc(/C=C/c2nc(N)nc(-c3ccccc3O)n2)cc(OC)c1OC,-0.2,-1.3,22.9,36.0*,47.5,-0.5,20.9
CCOC(=O)c1cc(C)n(-c2ccc(Cl)cc2)c1C,-28.7,-3.4,17.0,-5.2,17.5,-2.5,/
COc1ccc(-n2c(C)cc(/C=C3\C(=O)NN(c4ccccc4)C3=O)c2C)cc1,-113.1,-3.7,-48.4,-30.2,-34.7,-4.4,/
O=C1c2ccccc2C(=O)N1CCCc1cn(C[C@H]2CC[C@H](Cn3cc(CCCN4C(=O)c5ccccc5C4=O)nn3)O2)nn1,/,/,15.9,4.9,/,/,/
CC(=O)Nc1ccc(/C=N/Nc2nc3ccccc3s2)cc1,-42.1,-2.3,/,/,/,-2.7,/
CN(C)CCCN=Cc1c(-c2ccccc2)[nH]n(-c2nc3ccccc3s2)c1=O,16.0,-1.5,-7.8,42.0*,13.4,-3.1,43.8*
N#Cc1cccc(NCC(=O)Nc2ccc3c(c2)OCCO3)c1,-68.7,-0.9,-114.5,-70.6,-141.1,-1.6,/
Cc1ccccc1OCC(=O)Nc1ccc(N2CCN(C)CC2)c(Cl)c1,-140.5,0.4,3.5,-41.7,-78.4,-3.6,/
Cc1ccc(C(=O)C(OC(=O)c2cnccn2)c2ccccc2)cc1 (configuration not stated),13.2,-2.4,-9.0,-9.5,-2.1,-1.5,/
COc1ccc(-c2noc(CCC(=O)Nc3cccnc3)n2)cc1,-6.2,-2.7,9.5,1.2,2.5,-2.9,/

# Source: PubChem (several laboratories)
